# ChEMBL document CHEMBL3817827, “5-Substituted 3-chlorokenpaullone derivatives are potent inhibitors of Trypanosoma brucei bloodstream forms” (Bioorg Med Chem, 2016)
# Active and inactive are the calls of the source. No cut-off for these calls is given here.
# How the values were obtained:
# [1] = Selectivity index, ratio of EC50 for mouse J774 cells to EC50 for bloodstream forms of Trypanosoma brucei brucei 427 stably transfected with pHD449 plasmid; format: toxicity, cell-based; conditions: read-out: Ratio EC50
# [2] = test system: Trypanosoma brucei brucei; experiment: Antitrypanosomal activity against bloodstream forms of Trypanosoma brucei brucei 427 stably transfected with pHD449 plasmid assessed as reduction in parasite viability after 24 hrs by propidium iodide staining based flow cytometry; format: functional, organism-based; conditions: Trypanosoma brucei, 427, 24 h
# [3] = Inhibition of Trypanosoma cruzi recombinant His-tagged TryS expressed in Escherichia coli BL21 (DE3) assessed as inorganic phosphate release after 15 mins by malachite green dye based end-point assay
# Method in brief: (§1)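 His-tagged TryS expressed in E. coli BL21(DE3), Ni-NTA then gel filtration/ion exchange purified. Reaction buffer: 100 mM HEPES pH 7.4, 5 mM DTT, 10 mM MgSO4, 0.5 mM EDTA, 9 mM NaCl, 10% DMSO; 150 µM ATP, 2 mM spermidine; glutathione 0.05 (Tb), 0.57 (Tc), 0.25 mM (Li). Stopped at 15 min, malachite green phosphate read at 650 nm, blank-corrected versus DMSO; screen at 30 µM, IC50 if >50% inhibition.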
# Leishmania infantum = experiment: Inhibition of Leishmania infantum recombinant His-tagged TryS expressed in Escherichia coli BL21 (DE3) assessed as residual enzyme activity by measuring inorganic phosphate release at 30 uM after 15 mins by malachite green dye based end-point assay; method in brief: as §1
# [4] = Aqueous solubility of compound in phosphate buffer at 0.25 mg at pH 7.4 after 48 hrs by HPLC based shake flask method; format: physicochemical
# Trypanosoma brucei = experiment: Inhibition of Trypanosoma brucei recombinant His-tagged TryS expressed in Escherichia coli BL21 (DE3) assessed as residual enzyme activity by measuring inorganic phosphate release at 30 uM after 15 mins by malachite green dye based end-point assay; method in brief: as §1
# [5] = Inhibition of Leishmania infantum recombinant His-tagged TryS expressed in Escherichia coli BL21 (DE3) assessed as inorganic phosphate release after 15 mins by malachite green dye based end-point assay; method in brief: as §1
# Trypanosoma cruzi = experiment: Inhibition of Trypanosoma cruzi recombinant His-tagged TryS expressed in Escherichia coli BL21 (DE3) assessed as residual enzyme activity by measuring inorganic phosphate release at 30 uM after 15 mins by malachite green dye based end-point assay; method in brief: as §1
# [6] = test system: Trypanosoma brucei brucei; experiment: Antitrypanosomal activity against bloodstream forms of Trypanosoma brucei brucei 427 stably transfected with pHD449 plasmid assessed as parasite viability at 5 uM after 24 hrs by propidium iodide staining based flow cytometry; format: functional
# [7] = target: Cyclin-dependent kinase 5/CDK5 activator 1 (Homo sapiens) (UniProt Q00535+Q15078); experiment: Inhibition of human recombinant CDK5/p25 expressed in Escherichia coli at 10 uM using histone H1 as substrate after 30 mins by scintillation counting method
# Chain of Cyclin-dependent kinase 5/CDK5 activator 1 (Homo sapiens) (Q00535 whole entry): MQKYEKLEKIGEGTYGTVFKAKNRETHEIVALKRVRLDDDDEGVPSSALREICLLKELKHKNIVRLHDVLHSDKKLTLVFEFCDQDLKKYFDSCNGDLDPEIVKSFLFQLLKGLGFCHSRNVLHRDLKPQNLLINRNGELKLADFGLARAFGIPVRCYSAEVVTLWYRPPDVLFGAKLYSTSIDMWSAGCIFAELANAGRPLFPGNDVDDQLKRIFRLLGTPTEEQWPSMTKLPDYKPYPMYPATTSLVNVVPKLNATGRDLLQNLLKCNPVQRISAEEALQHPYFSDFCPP
# Chain of Cyclin-dependent kinase 5/CDK5 activator 1 (Homo sapiens) (Q15078 99-307 partner limits assumed): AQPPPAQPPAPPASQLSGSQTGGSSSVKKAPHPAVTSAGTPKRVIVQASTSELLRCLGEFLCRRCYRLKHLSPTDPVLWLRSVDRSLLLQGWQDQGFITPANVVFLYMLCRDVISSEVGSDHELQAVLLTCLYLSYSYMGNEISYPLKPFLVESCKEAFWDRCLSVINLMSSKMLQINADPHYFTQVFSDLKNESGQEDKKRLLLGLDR
# Method in brief: (§2)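 Radiometric kinase assay with 15 µM ATP, 30 min at 30 °C in buffer A (10 mM MgCl2, 1 mM EGTA, 1 mM DTT, 25 mM Tris-HCl pH 7.5, 50 µg/mL heparin); BSA 0.15 mg/mL added except for CDK2. Substrates: histone H1 (CDK1, CDK2, CDK5), CDK7/9-Tide (CDK9), RS peptide (DYRK1A, CLK1), GS-1 (GSK-3). Stopped onto P81 paper, acid-washed, scintillation counted; activity as % of DMSO control.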
# [8] = target: Dual specificity tyrosine-phosphorylation-regulated kinase 1A (Homo sapiens) (UniProt Q13627); experiment: Inhibition of GST-tagged human recombinant DYRK1A expressed in Escherichia coli at 10 uM after 30 mins by scintillation counting method; method in brief: as §2
# Sus scrofa = species on record: Sus scrofa; experiment: Inhibition of porcine brain CK1delta/epsilon at 10 uM using CKS peptide as substrate after 30 mins by scintillation counting method
# Method in brief: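 Native porcine brain CK1δ/ε purified on axin 2-sepharose, assayed with 0.67 µg CKS peptide and 15 µM ATP, 30 min at 30 °C; phosphate incorporation captured on P81 paper, counted by scintillation, expressed as % of activity without inhibitor.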
# [9] = target: CDK2/Cyclin A2 (Homo sapiens) (UniProt P24941+P20248); experiment: Inhibition of human recombinant CDK2/cyclin A at 10 uM using histone H1 as substrate after 30 mins by scintillation counting method; format: protein-complex assay; method in brief: as §2
# Asteroidea = experiment: Inhibition of M phase starfish oocytes CDK1/cyclin B at 10 uM using histone H1 as substrate after 30 mins by scintillation counting method; method in brief: as §2
# [10] = target: Dual specificity protein kinase CLK1 (Mus musculus) (UniProt P22518); experiment: Inhibition of GST-tagged mouse recombinant CLK1 expressed in Escherichia coli at 10 uM after 30 mins by scintillation counting method; method in brief: as §2
# Chain of Dual specificity protein kinase CLK1 (Mus musculus) (P22518 whole entry, looked up): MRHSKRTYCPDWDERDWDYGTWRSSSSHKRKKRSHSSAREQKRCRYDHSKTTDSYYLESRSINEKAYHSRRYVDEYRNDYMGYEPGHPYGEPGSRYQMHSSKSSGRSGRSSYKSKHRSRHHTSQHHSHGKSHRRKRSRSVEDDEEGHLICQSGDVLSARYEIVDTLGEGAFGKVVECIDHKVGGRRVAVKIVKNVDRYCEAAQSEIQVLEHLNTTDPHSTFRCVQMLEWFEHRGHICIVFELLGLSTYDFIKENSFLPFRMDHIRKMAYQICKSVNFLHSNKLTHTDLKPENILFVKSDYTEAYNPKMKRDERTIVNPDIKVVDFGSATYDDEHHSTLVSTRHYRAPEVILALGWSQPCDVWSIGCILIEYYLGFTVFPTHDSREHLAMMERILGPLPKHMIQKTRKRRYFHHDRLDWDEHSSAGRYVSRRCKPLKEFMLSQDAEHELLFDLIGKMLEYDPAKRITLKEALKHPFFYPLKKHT
# [11] = target: CDK9/cyclin T1 (Homo sapiens) (UniProt O60563+P50750); experiment: Inhibition of human recombinant CDK9/cyclinT expressed in insect cells at 10 uM using CDK7/9-Tide as substrate after 30 mins by scintillation counting method; method in brief: as §2
# [12] = target: Glycogen synthase kinase-3 (Sus scrofa) (UniProt B2LUN4+I6LNT8); experiment: Inhibition of porcine brain GSK-3alpha/beta at 10 uM using GS-1 as substrate after 30 mins by scintillation counting method; method in brief: as §2
EC50 [2],Activity (Leishmania infantum),Activity (Trypanosoma brucei),IC50 [5],Activity (Trypanosoma cruzi),Compound,selectivity ratio [1],IC50 [3],Activity [6],further results
0.3 µM,48.6%,53.7%,,,Cc1ccc(CNC(=O)CN2C(=O)Cc3c([nH]c4ccc(Br)cc34)-c3ccc(Cl)cc32)cc1,> 167,9 µM,,solubility thermodynamic at 48 h [4]: < 0.48 µM
,,65.2%,1.2 µM,58.1%,O=C(CN1C(=O)Cc2c([nH]c3ccc(Br)cc23)-c2ccc(Cl)cc21)NCc1ccncc1,,,49.1%,
1.8 µM,55.4%,63.5%,,,O=C(CN1C(=O)Cc2c([nH]c3ccc(Br)cc23)-c2ccc(Cl)cc21)NCc1ccc(C(F)(F)F)cc1,> 18,9 µM,,
0.84 µM,,58%,10 µM,,O=C(CN1C(=O)Cc2c([nH]c3ccc(Br)cc23)-c2ccc(Cl)cc21)NCc1ccc(O)cc1,238,9 µM,,solubility thermodynamic at 48 h [4]: < 4.8 µM
,95.5%,75.8%,,54.8%,O=C(CN1C(=O)Cc2c([nH]c3ccc(Br)cc23)-c2ccc(Cl)cc21)NCc1ccccn1,,,33.8%,
,,55.3%,23 µM,,O=C(CN1C(=O)Cc2c([nH]c3ccc(Br)cc23)-c2ccc(Cl)cc21)NCc1ccccc1Cl,,11 µM,53.2%,
1 µM,,53.5%,24 µM,,COc1ccc(CNC(=O)CN2C(=O)Cc3c([nH]c4ccc(Br)cc34)-c3ccc(Cl)cc32)cc1,22,11 µM,,
,,64.8%,11 µM,,O=C(CN1C(=O)Cc2c([nH]c3ccc(Br)cc23)-c2ccc(Cl)cc21)NCc1cccnc1,,9 µM,59.4%,
0.84 µM,,42%,19 µM,,O=C(CN1C(=O)Cc2c([nH]c3ccc(Br)cc23)-c2ccc(Cl)cc21)NCc1ccc(Cl)c(Cl)c1,12,9 µM,,
8.3 µM,,70%,0.35 µM,44.5%,CNCCNC(=O)CN1C(=O)Cc2c([nH]c3ccc(C(F)(F)F)cc23)-c2ccccc21,1,,,
0.8 µM,109%,50.1%,,,O=C(CN1C(=O)Cc2c([nH]c3ccc(Br)cc23)-c2ccc(Cl)cc21)NCc1ccc(Cl)cc1,> 62,11 µM,,
0.04 µM,50%,45.2%,,72.8%,O=C(CN1C(=O)Cc2c([nH]c3ccc(Br)cc23)-c2ccc(Cl)cc21)NCc1ccccc1,1410,,,inhibition [7]: inactive; inhibition [8]: inactive; inhibition (Sus scrofa): inactive; inhibition [9]: inactive; inhibition (Asteroidea): inactive; inhibition [10]: inactive; inhibition [11]: inactive; inhibition [12]: inactive; solubility thermodynamic at 48 h [4]: < 0.49 µM
1.1 µM,,55.9%,17 µM,,O=C(CN1C(=O)Cc2c([nH]c3ccc(Br)cc23)-c2ccc(Cl)cc21)NCc1cccc(Cl)c1,91,11 µM,,
